Experimental findings from PMC3772642 (Nature, 2009) are described below.

One experiment has as its system nucleosomes. Put plainly: pull-down, nucleosomes. It counts as binding. As to conditions: methylated or unmodified nucleosomes, not separated. In short, it runs like this: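 Reconstituted chromatin arrays (salt dialysis, agarose-column purified to remove free histone) at 2 ug were incubated with 2 ug protein or complex in 50mM Tris pH8.0, 50mM NaCl, 1 mM EDTA, 0.1% NP40 for 2 hours at 4°C. Capture was on NiNta beads for Eed or M2 beads for PRC2. After extensive washing, beads were eluted in SDS loading buffer and analysed by western blot.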

Another experiment deals with ΔEed (Homo sapiens, UniProt O75530, M370T). Put plainly: crystal structure of ΔEed with ligand. It counts as binding. As to conditions: crystallisation additive 0.6–0.7 M NDSB-195, 4.0–4.1 M formate. The essentials:
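ΔEed carrying Met-370Thr was purified by size exclusion (50 mM Tris-HCl pH 8.7, 150 mM NaCl, 3 mM TCEP) and held at 1.5 mg/ml with peptide at 7-fold molar excess, 15 mM TCEP. Hanging-drop vapour diffusion was run at 18 °C, mixing equal volumes with 3.7–3.9 M formate. Apo ΔEed (2.5 mg/ml) used 4.0–4.1 M formate with 0.6–0.7 M NDSB-195.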

Experiment [1] deals with chromatin trimethylated on H3K9. The experiment can be described thus: pull-down, chromatin trimethylated on H3K9. Type of experiment: binding. As to conditions: 2 ug chromatin, 2 ug protein or complex, 2 hours at 4 C, western blot. The essentials:
(§1)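 Recombinant histones were made in E. coli, assembled into octamers and formed into chromatin by salt dialysis, then purified on an agarose column. Chromatin (2 ug) was incubated with 2 ug Sf9-reconstituted PRC2-Ezh2 in 50 mM Tris pH 8.0, 50 mM NaCl, 1 mM EDTA, 0.1% NP40 with M2 beads for 2 h at 4 °C. Beads were washed, eluted in SDS loading buffer and analysed by western blot against a beads-only control.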

For a further experiment, the system named is unmodified chromatin. Put plainly: pull-down, unmodified chromatin. Type of experiment: binding. As to conditions: M2-Beads pull-down, 2 hours at 4 C, western blot. The essentials:
as §1

The target in experiment [2] is truncated version of Eed (residues 77 to 441), ΔEed (UniProt O75530). The experiment can be described thus: other fluorescence titration.
The test system of experiment [3] is chromatin reconstituted with histones containing the different levels of H3K36 methylation. Put plainly: pull-down, H3K36 methylated chromatin. Type of experiment: binding. Particulars: NiNta pull-down, Fig. S8. The essentials: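 Chromatin arrays were built from recombinant histones carrying single chemically installed methyl-lysine analogs, assembled into octamers, formed by salt dialysis and cleared of free histone on an agarose column. 2 ug chromatin was incubated with 2 ug full-length His-tagged Eed in 50mM Tris pH8.0, 50mM NaCl, 1 mM EDTA, 0.1% NP40 for 2 hours at 4°C with NiNta beads. Beads were washed extensively, eluted in SDS loading buffer and analysed by western blot.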

Experiment [4] deals with truncated version of Eed (residues 77 to 441), ΔEed (UniProt O75530 78-441, Met-370Thr). Put plainly: other fluorescence titration.

No end group written: not given here. *: point of attachment. Dansyl = CN(C)c1cccc2c(S(=O)(=O)*)cccc12; Me3 = trimethyl-lysine, K(Me3)

“PRC2 Eed (Phe-97Ala): mutant PRC2 complex containing Eed (Phe-97Ala)”: the interaction with nucleosomes result in the experiment on nucleosomes is “does not show binding to chromatin”.

Regarding `CC[N+](C)(C)CCCS(=O)(=O)[O-]` [NDSB-195], the “electron density in central pocket of ΔEed” value on ΔEed was “able to build into the extra electron density”. On to “PRC2: PRC2 complex purified from insect cells co-infected with baculovirus expressing each of the subunits”, for which, in experiment [1], the “interaction with chromatin trimethylated on H3K9” value is “bound significantly tighter”. For the same molecule, the “interaction with unmodified chromatin” value in the experiment with unmodified chromatin was “displayed some binding”. Take R26A of H3K27me3 peptide: the fold reduction of binding against the H3K27me3 peptide in experiment [2] came out at 1.5 fold. With Eed: full-length His-tagged Eed protein, the “interaction with H3K36 methylated chromatin” value in experiment [3] is recorded as “not able to interact”. Further, the “interaction with chromatin trimethylated on H3K9” value in experiment [1] is given as “did bind”. For “PRC2 Eed (Tyr-365Ala): mutant PRC2 complex containing Eed (Tyr-365Ala)”, the interaction with nucleosomes result in the experiment on nucleosomes was “does not show binding to chromatin”. The same measure, in the same setting: in the case of “ΔEed: truncated version of Eed (residues 77 to 441)” it was “failed to interact with nucleosomes”.

B1: dansyl labelled peptide KKKARK(Me3)SAGAAK-dansyl (peptide)
peptide: KKKARK(Me3)SAGAAK(Dansyl)
modifications: not fully specified; printed as KKKARK(Me3)SAGAAK-dansyl
Turning to B1, the binding result in experiment [4] is on record as “binds”.
